An excerpt weighted towards active compounds, which were near 1.9% of everything screened.
CHRM5 agonist: human M5 muscarinic receptor agonists, primary screen, CHO-K1 cells, Fluo-8 calcium fluorescence; 360,000 compounds, 0.19% hits; activation, % at 3 µM; CHO-K1 hM5 cells; 0% DMSO wells, 100% maximal acetylcholine response;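 active = activation above the run's mean over test compounds plus 3 SD, cut at about 23% in these data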;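 note: signal is peak over basal fluorescence ratio across the kinetic read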
CHRM4 antagonist: human M4 muscarinic receptor antagonists, primary screen, CHO cells, Fluo-8 calcium fluorescence | CHO-hM4 cells, ACh EC80 | inhibition, % at 3 µM | 360,000 compounds, 0.73% hits | AID 624125, 2012;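 active = inhibition above its plate's cutoff, the mean inhibition of sample wells plus 3 SD, cut at about 27% in these data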
Target sequence (P08173 whole entry, looked up): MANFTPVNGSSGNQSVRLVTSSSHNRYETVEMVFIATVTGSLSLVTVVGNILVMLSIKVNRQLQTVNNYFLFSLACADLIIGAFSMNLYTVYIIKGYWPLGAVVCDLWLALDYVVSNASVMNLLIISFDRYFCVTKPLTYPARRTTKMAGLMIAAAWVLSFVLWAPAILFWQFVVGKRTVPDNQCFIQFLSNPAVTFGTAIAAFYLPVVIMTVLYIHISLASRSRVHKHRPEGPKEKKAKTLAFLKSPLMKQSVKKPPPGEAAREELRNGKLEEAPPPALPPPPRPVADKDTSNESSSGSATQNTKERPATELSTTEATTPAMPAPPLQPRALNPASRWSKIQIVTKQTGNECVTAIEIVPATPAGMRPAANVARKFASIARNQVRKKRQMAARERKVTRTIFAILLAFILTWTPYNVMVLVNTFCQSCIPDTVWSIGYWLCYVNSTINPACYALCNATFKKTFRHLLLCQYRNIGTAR
M4 ag: human M4 muscarinic receptor agonists, primary screen, CHO-K1 cells, Fluo-8 calcium fluorescence. Muscarinic acetylcholine receptor M4 (Homo sapiens), P08173. activation, % at 3 µM. CHO-K1 hM4/Gqi5; vehicle 0%, full acetylcholine response 100%. 360,000 compounds, 0.14% hits. AID 624127, 2012;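 active = activation above the run mean over all test wells plus 3 SD, cut at about 32% in these data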;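 note: peak over basal fluorescence ratio per well then scaled between controls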
CHRM5 PAM: human M5 muscarinic receptor positive allosteric modulators, primary screen, CHO-K1 cells, Fluo-8 calcium fluorescence; Muscarinic acetylcholine receptor M5 (Homo sapiens), P08912; CHO-K1 hM5, ACh EC20 PAM; 0% = ACh EC20, 100% = ACh EC100; activation, % at 3 µM; 360,000 compounds, 0.3% hits; AID 624038, 2012;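 active = activation above the run cutoff, the mean activation of all test compounds plus 3 SD, cut at about 18% in these data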
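system = human M5 receptor in CHO-K1 cells | compound = one concentration, 3 µM final (nominal) | schedule = Post-acetylcholine fluorescence recording 140 s | signal = Fluo-8 calcium dye fluorescence, kinetic read | benchmarks = low control EC20 acetylcholine (0%), high control EC100 acetylcholine (100%) | repeats = singlicate, one well per test compound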
M5 antag: human M5 muscarinic receptor antagonists, primary screen, CHO cells, Fluo-8 calcium fluorescence; inhibition, % at 3 µM; Muscarinic acetylcholine receptor M5 (Homo sapiens), P08912; 360,000 compounds, 0.59% hits; AID 624040, 2012; CHO-hM5 cells, ACh EC80;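 active = inhibition above a per-plate cutoff, the mean of that plate's test compounds plus 3 SD, cut at about 27% in these data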
CHRM4 PAM: human M4 muscarinic receptor positive allosteric modulators, primary screen, CHO-K1 cells, Fluo-8 calcium fluorescence | CHO-K1 hM4/Gqi5, ACh EC20; 0% = ACh EC20, 100% = maximal ACh | activation, % at 3 µM | Muscarinic acetylcholine receptor M4 (Homo sapiens), P08173 | 360,000 compounds, 0.4% hits;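 active = activation above its plate's cutoff, the mean activation of sample wells plus 3 SD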
Numbers stand for hits.

`COc1cccc(C(=O)NCCSCc2c(F)cccc2Cl)c1` gave CHRM5 agonist inactive, CHRM4 antagonist inactive, M4 ag inactive, CHRM5 PAM inactive, M5 antag inactive and CHRM4 PAM inactive.
Screening CCC(C)[C@H](NC(=O)N1CC(=O)Nc2ccccc21)C(=O)N1CCC[C@@H]1C(=O)O (stereo partly specified) returned CHRM5 agonist inactive, CHRM4 antagonist inactive, M4 ag inactive, CHRM5 PAM inactive, M5 antag inactive and CHRM4 PAM inactive.
Screening COc1ccc(Nc2c(C3CC3)nc3nc(C)cc(C)n23)cc1 returned CHRM5 agonist inactive, CHRM4 antagonist inactive, M4 ag inactive, CHRM5 PAM inactive, M5 antag inactive and CHRM4 PAM 28.
`CCCCNC(=S)Nc1ccc(C(F)(F)F)cc1` gave CHRM5 agonist inactive, CHRM4 antagonist inactive, M4 ag inactive, CHRM5 PAM inactive, M5 antag 34 and CHRM4 PAM inactive.
For CC(C)C(=O)Nc1ccc(-c2nc3ncccc3o2)cc1 the results were CHRM5 agonist inactive, CHRM4 antagonist inactive, M4 ag inactive, CHRM5 PAM inactive, M5 antag 29.8 and CHRM4 PAM inactive.
For CCN(Cc1ccccc1)C(=O)c1ccc(C(=O)N(CC)Cc2ccccc2)cc1 the results were CHRM5 agonist inactive, CHRM4 antagonist inactive, M4 ag inactive, CHRM5 PAM inactive, M5 antag 28 and CHRM4 PAM inactive.
Screening O=C(CN1CCCC(O)C1)N1c2ccccc2Sc2ccc(C(F)(F)F)cc21 (stereo unspecified) returned CHRM5 agonist inactive, CHRM4 antagonist 65, M4 ag inactive, CHRM5 PAM inactive, M5 antag 41 and CHRM4 PAM inactive.
COC(=O)c1cnc(Oc2ccc(NC(=O)NC(=O)c3c(F)cccc3Cl)cc2)cc1C(F)(F)F was read as CHRM5 agonist inactive, CHRM4 antagonist inactive, M4 ag inactive, CHRM5 PAM inactive, M5 antag inactive and CHRM4 PAM inactive.
Cc1nnc(SCC(=O)NC(C)(C)C)n1NCc1cccc(Br)c1 was read as CHRM5 agonist inactive, CHRM4 antagonist inactive, M4 ag inactive, CHRM5 PAM inactive, M5 antag inactive and CHRM4 PAM inactive.
Screening O=[N+]([O-])c1cccc(-c2nnc(C3CC3)o2)c1 returned CHRM5 agonist inactive, CHRM4 antagonist inactive, M4 ag inactive, CHRM5 PAM 35.9, M5 antag inactive and CHRM4 PAM inactive.
Screening CCNc1ccc2noc3c2c1C(=O)c1ccccc1-3 returned CHRM5 agonist 37, CHRM4 antagonist inactive, M4 ag 46, CHRM5 PAM inactive, M5 antag 38 and CHRM4 PAM inactive.
For Cc1csc2c(N3CCN(C(=S)Nc4ccc(F)cc4F)CC3)ncnc12 the results were CHRM5 agonist inactive, CHRM4 antagonist inactive, M4 ag inactive, CHRM5 PAM inactive, M5 antag 29 and CHRM4 PAM inactive.
Screening CCN(Cc1ccc(OC)c(F)c1)C(C)C(=O)Nc1ccc(S(=O)(=O)N2CCCC2)cc1 (stereo unspecified) returned CHRM5 agonist inactive, CHRM4 antagonist inactive, M4 ag inactive, CHRM5 PAM inactive, M5 antag inactive and CHRM4 PAM inactive.
COc1ccccc1Nc1nc(=O)[nH]nc1C was read as CHRM5 agonist inactive, CHRM4 antagonist inactive, M4 ag inactive, CHRM5 PAM inactive, M5 antag inactive and CHRM4 PAM inactive.
COC(=O)/C(=C\C(=O)c1ccccc1)Nc1ccc(OC)cc1 was read as CHRM5 agonist inactive, CHRM4 antagonist inactive, M4 ag inactive, CHRM5 PAM 27, M5 antag 30 and CHRM4 PAM inactive.
For CCn1cc(/C=C(\NC(=O)c2ccc(OC)c(OC)c2)C(=O)NCCCN2CCOCC2)c2ccccc21 the results were CHRM5 agonist inactive, CHRM4 antagonist inactive, M4 ag inactive, CHRM5 PAM inactive, M5 antag inactive and CHRM4 PAM inactive.
Screening COc1cc2sc(C)nc2c2sccc12 returned CHRM5 agonist inactive, CHRM4 antagonist inactive, M4 ag inactive, CHRM5 PAM inactive, M5 antag inactive and CHRM4 PAM 18.
Screening CCC[C@H]1CN(Cc2ccccc2)C(=O)[C@@H]1CC(=O)NC returned CHRM5 agonist inactive, CHRM4 antagonist inactive, M4 ag inactive, CHRM5 PAM inactive, M5 antag inactive and CHRM4 PAM inactive.
Screening CN1CCN(C(=O)c2cccn(Cc3ccc(C(F)(F)F)cc3)c2=O)CC1 returned CHRM5 agonist inactive, CHRM4 antagonist inactive, M4 ag inactive, CHRM5 PAM inactive, M5 antag inactive and CHRM4 PAM inactive.
CSCCC(NC(=O)c1cccc([N+](=O)[O-])c1)C(=O)OCC(=O)N1CCCC1=O (stereo unspecified) was read as CHRM5 agonist inactive, CHRM4 antagonist inactive, M4 ag inactive, CHRM5 PAM inactive, M5 antag inactive and CHRM4 PAM inactive.
Screening NC(=O)c1ccsc1NC(=O)CSc1ccccc1F returned CHRM5 agonist inactive, CHRM4 antagonist inactive, M4 ag inactive, CHRM5 PAM inactive, M5 antag inactive and CHRM4 PAM inactive.
CC1CCC2(CC1)NC(=O)N(CC(=O)N1CCN(C(=O)c3cccs3)CC1)C2=O (stereo unspecified) was read as CHRM5 agonist inactive, CHRM4 antagonist inactive, M4 ag inactive, CHRM5 PAM inactive, M5 antag inactive and CHRM4 PAM inactive.
COC(=O)C1CCN(Cc2ccc(C)cc2)CC1 was read as CHRM5 agonist inactive, CHRM4 antagonist inactive, M4 ag inactive, CHRM5 PAM inactive, M5 antag inactive and CHRM4 PAM inactive.
`CCCCCc1ccc(OCCCC[n+]2ccccc2)c(CCCCC)c1` gave CHRM5 agonist inactive, CHRM4 antagonist inactive, M4 ag inactive, CHRM5 PAM inactive, M5 antag inactive and CHRM4 PAM inactive.
`CCOc1ccc(NC(=O)C[n+]2ccc(N(C)C)cc2)cc1` gave CHRM5 agonist inactive, CHRM4 antagonist inactive, M4 ag inactive, CHRM5 PAM inactive, M5 antag inactive and CHRM4 PAM inactive.
`O=C(Nc1ccc2c(c1)OCCO2)Nc1ccc2c(c1)OCO2` gave CHRM5 agonist inactive, CHRM4 antagonist inactive, M4 ag inactive, CHRM5 PAM inactive, M5 antag inactive and CHRM4 PAM inactive.

Compound activity deposited in PubChem BioAssay by The Scripps Research Institute Molecular Screening Center.
